Tests used:
DU-145 = assay: Cytotoxicity against human DU145 cells after 48 hrs by SRB assay; format: functional, cell-based; settings: Homo sapiens, DU-145, 48 h; for CC50: read-out: LC50 (the source's name); for GI50: read-out: GI50
How it was run: (§1)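 Cells grown in RPMI 1640 with 10% FBS and penicillin/streptomycin at 37 °C and 5% CO₂, trypsinized, then seeded at 5 × 10³/well. After 18 h drug-free attachment, samples in DMSO/EtOH/PBS (0.5:0.5:99) were added for 48 h continuous exposure. Cells were fixed with cold TCA (1 h, 4 °C) and stained with SRB (10 min). Tris-solubilized stain read at 490 nm. Triplicate wells, mean ± SD; GI₅₀ derived.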

LNCaP = assay: Cytotoxicity against human LNcaP cells after 48 hrs by SRB assay; format: functional; settings: for CC50: read-out: LC50 (the source's name); how it was run: as §1
[1] = Cytotoxicity against human IGROV cells after 48 hrs by SRB assay; format: functional; settings: for CC50: read-out: LC50 (the source's name); how it was run: as §1
[2] = Cytotoxicity against human IGROV-ET cells after 48 hrs by SRB assay; format: functional; settings: for CC50: read-out: LC50 (the source's name); how it was run: as §1
SK-MEL-28 = assay: Cytotoxicity against human SK-MEL-28 cells after 48 hrs by SRB assay; format: functional, cell-based; settings: Homo sapiens, SK-MEL-28, 48 h; for CC50: read-out: LC50 (the source's name); for GI50: read-out: GI50; how it was run: as §1
A549 = assay: Cytotoxicity against human A549 cells after 48 hrs by SRB assay; format: functional, cell-based; settings: Homo sapiens, A549, 48 h; for GI50: read-out: GI50; how it was run: as §1
K562 = assay: Cytotoxicity against human K562 cells after 48 hrs by SRB assay; format: functional; settings: K562, 48 h; for CC50: read-out: LC50 (the source's name); how it was run: as §1
PANC-1 = assay: Cytotoxicity against human PANC1 cells after 48 hrs by SRB assay; format: functional; settings: PANC-1, 48 h; for CC50: read-out: LC50 (the source's name); how it was run: as §1
HT-29 = assay: Cytotoxicity against human HT29 cells after 48 hrs by SRB assay; format: functional, cell-based; settings: Homo sapiens, HT-29, 48 h; for CC50: read-out: LC50 (the source's name); how it was run: as §1
LoVo [3] = assay: Cytotoxicity against human LoVo cells after 48 hrs by SRB assay; format: functional; settings: for CC50: read-out: LC50 (the source's name)
LoVo [4] = assay: Cytotoxicity against human doxorubicin resistant LoVo cells after 48 hrs by SRB assay; format: functional; settings: for CC50: read-out: LC50 (the source's name); how it was run: as §1
HeLa = assay: Cytotoxicity against human HeLa cells after 48 hrs by SRB assay; format: functional; settings: for CC50: read-out: LC50 (the source's name); how it was run: as §1
[5] = Cytotoxicity against human HeLa-APL cells after 48 hrs by SRB assay; format: functional; how it was run: as §1

Compound | CC50 (DU-145) [nM] | GI50 (LNCaP) [nM] | TGI (LNCaP) [nM] | CC50 (LNCaP) [nM] | CC50 [1] [nM] | CC50 [2] [nM] | CC50 (SK-MEL-28) [nM] | LC50 (A549) [nM] | GI50 (K562) [nM] | TGI (K562) [nM] | CC50 (K562) [nM] | GI50 (PANC-1) [nM] | TGI (PANC-1) [nM] | CC50 (PANC-1) [nM] | CC50 (HT-29) [nM] | CC50 (LoVo [3]) [nM] | CC50 (LoVo [4]) [nM] | GI50 ([2]; read-out: GI50) [nM] | GI50 (LoVo [3]) [nM] | TGI (LoVo [3]) [nM] | also measured
C/C=C1\NC(=O)[C@H](Cc2ccccc2)NC(=O)[C@@H](C(C)C)NC(=O)[C@@H]([C@H](C)CC)NC(=O)[C@H](NC(=O)[C@H](NC(=O)[C@H](CCCN)NC(=O)[C@H]2CCCN2C(=O)[C@H](NC(=O)CCCC(C)C)C(C)C)[C@H](C)CC)[C@H](C)OC(=O)[C@H](C(C)C)NC1=O | 22300 | 9850 | 9970 | 8890 | 6040 | 6210 | 2500 | 2870 | 3480 | 3510 | 3540 | 2920 | 2660 | 2450 | 7470 | 4320 | 5840 |  |  |  | 
C/C=C1\NC(=O)[C@H](Cc2ccccc2)NC(=O)[C@@H](C(C)C)NC(=O)[C@@H]([C@H](C)CC)NC(=O)[C@H](NC(=O)[C@H](NC(=O)[C@H](CCCN)NC(=O)[C@H]2CCCCN2C(=O)[C@H](NC(=O)[C@@H](NC(=O)[C@@H](NC(=O)[C@H](NC(=O)CC[C@@H](C)CC)C(C)C)[C@@H](C)O)C(C)C)C(C)C)[C@H](C)CC)[C@H](C)OC(=O)[C@H](C(C)C)NC1=O | 1300 |  |  | 1310 | 487 | 483 | 1360 | 6720 |  |  | 2160 |  |  | 2020 | 447 | 678 | 1700 | 894 | 2250 | 2340 | GI50 [1]: 786 nM; GI50 ([1]; read-out: GI50): 1390 nM; GI50 [2]: 632 nM; TGI (SK-MEL-28): 1470 nM; GI50 (SK-MEL-28): 1590 nM; TGI (A549): 8700 nM; GI50 (A549): 8000 nM; GI50 (LoVo [4]): 1220 nM; TGI (LoVo [4]): 1820 nM; GI50 (HeLa): 3080 nM; TGI (HeLa): 2660 nM; CC50 (HeLa): 1080 nM; GI50 [5]: 1510 nM; LC50 (concentration giving 50% net cell kill) [5]: 978 nM; TGI [5]: 1450 nM
C/C=C1\NC(=O)[C@H](Cc2ccccc2)NC(=O)[C@@H](C(C)C)NC(=O)[C@@H]([C@H](C)CC)NC(=O)[C@H](NC(=O)[C@H](NC(=O)[C@H](CCCN)NC(=O)[C@@H]2CCCN2C(=O)[C@H](NC(=O)[C@@H](NC(=O)[C@@H](NC(=O)[C@H](NC(=O)CC[C@@H](C)CC)C(C)C)[C@@H](C)O)C(C)C)C(C)C)[C@H](C)CC)[C@H](C)OC(=O)[C@H](C(C)C)NC1=O | 1430 |  |  | 1630 | 525 | 549 | 1620 | 6780 |  |  | 2180 |  |  | 2040 | 6760 | 794 | 1870 |  |  |  | CC50 (HeLa): 1090 nM; LC50 (concentration giving 50% net cell kill) [5]: 986 nM
C/C=C1\NC(=O)[C@H](Cc2ccccc2)NC(=O)[C@@H](C(C)C)NC(=O)[C@@H]([C@H](C)CC)NC(=O)[C@H](NC(=O)[C@H](NC(=O)[C@H](CCCN)NC(=O)[C@H]2CCCN2C(=O)[C@H](NC(=O)[C@@H](NC(=O)[C@@H](NC(=O)[C@H]2CCCN2C(=O)CCCC(C)C)[C@@H](C)O)C(C)C)C(C)C)[C@H](C)CC)[C@H](C)OC(=O)[C@H](C(C)C)NC1=O | 1160 | 1160 | 1110 | 1060 | 768 | 426 | 1140 | 1240 | 1310 | 1530 | 1800 | 2750 | 3800 | 2820 | 1140 | 1500 | 3270 | 4700 |  |  | GI50 [2]: 608 nM; TGI (SK-MEL-28): 1240 nM; GI50 (SK-MEL-28): 1050 nM; GI50 (LoVo [4]): 3510 nM; TGI (LoVo [4]): 3370 nM; CC50 (HeLa): 1090 nM; GI50 [5]: 1180 nM; LC50 (concentration giving 50% net cell kill) [5]: 1010 nM; TGI [5]: 1650 nM
C/C=C1\NC(=O)[C@H](Cc2ccccc2)NC(=O)[C@@H](C(C)C)NC(=O)[C@@H]([C@H](C)CC)NC(=O)[C@H](NC(=O)[C@H](NC(=O)[C@H](CCCN)NC(=O)[C@@H]2CC[C@H](c3ccccc3)N2C(=O)[C@H](NC(=O)[C@@H](NC(=O)[C@@H](NC(=O)[C@H](NC(=O)CC[C@@H](C)CC)C(C)C)[C@@H](C)O)C(C)C)C(C)C)[C@H](C)CC)[C@H](C)OC(=O)[C@H](C(C)C)NC1=O | 1360 |  |  | 1550 | 499 | 5220 | 1540 | 6440 |  |  | 2080 |  |  | 1940 | 643 | 756 | 1780 |  | 7330 | 6170 | CC50 (HeLa): 1040 nM; LC50 (concentration giving 50% net cell kill) [5]: 938 nM
C/C=C1\NC(=O)[C@H](Cc2ccccc2)NC(=O)[C@@H](C(C)C)NC(=O)[C@@H]([C@H](C)CC)NC(=O)[C@H](NC(=O)[C@H](NC(=O)[C@H](CCCN)NC(=O)[C@H]2CCCN2C(=O)[C@H](NC(=O)[C@@H](NC(=O)[C@@H](NC(=O)[C@H](NC(=O)CCCCC(C)(F)F)C(C)C)[C@@H](C)O)C(C)C)C(C)C)[C@H](C)CC)[C@H](C)OC(=O)[C@H](C(C)C)NC1=O | 5480 | 1840 | 2870 | 3730 | 2460 | 571 | 1300 | 1440 | 2960 | 2460 | 2060 | 2040 | 1850 | 1690 | 3190 | 444 | 50700 | 987 | 442 | 397 | TGI (DU-145): 3920 nM; GI50 (DU-145): 4520 nM; TGI [1]: 1540 nM; GI50 ([1]; read-out: GI50): 1330 nM; GI50 [2]: 751 nM; TGI (A549): 2320 nM; GI50 (A549): 2030 nM; GI50 (HT-29): 1960 nM; TGI (HT-29): 2510 nM
C/C=C1\NC(=O)[C@H](Cc2ccccc2)NC(=O)[C@@H](C(C)C)NC(=O)[C@@H]([C@H](C)CC)NC(=O)[C@H](NC(=O)[C@H](NC(=O)[C@H](CCC(=O)O)NC(=O)[C@H]2CCCN2C(=O)[C@H](NC(=O)[C@@H](NC(=O)[C@@H](NC(=O)[C@H](NC(=O)CCCC(C)C)C(C)C)[C@@H](C)O)C(C)C)C(C)C)[C@H](C)CC)[C@H](C)OC(=O)[C@H](C(C)C)NC1=O | 10200 | 1880 | 3130 | 4360 | 3200 | 3540 | 1980 | 22600 | 3320 | 4200 | 2900 | 2500 | 2540 | 2600 | 4000 | 1350 | 3590 | 3540 | 785 | 692 | TGI [1]: 2530 nM; GI50 ([1]; read-out: GI50): 1950 nM; TGI [2]: 3530 nM; TGI (SK-MEL-28): 4980 nM; GI50 (SK-MEL-28): 5890 nM; TGI (A549): 8950 nM; GI50 (A549): 1090 nM; GI50 (HT-29): 2670 nM; TGI (HT-29): 3260 nM
C/C=C1\NC(=O)[C@H](Cc2ccccc2)NC(=O)[C@@H](C(C)C)NC(=O)[C@@H]([C@H](C)CC)NC(=O)[C@H](NC(=O)[C@H](NC(=O)[C@H](CCCN)NC(=O)[C@H]2CCCN2C(=O)[C@H](NC(=O)[C@@H](NC(=O)[C@@H](NC(=O)[C@H](NC(=O)Cc2ccc(C(F)(F)F)cc2)C(C)C)[C@@H](C)O)C(C)C)C(C)C)[C@H](C)CC)[C@H](C)OC(=O)[C@H](C(C)C)NC1=O | 6240 | 1630 | 3130 | 4400 | 1890 | 524 | 1200 | 1100 | 2230 | 2520 | 2790 | 2170 | 2250 | 2340 | 2920 | 819 | 1240 | 866 | 458 | 492 | TGI (DU-145): 5500 nM; GI50 (DU-145): 5280 nM; GI50 [1]: 892 nM; GI50 ([1]; read-out: GI50): 1000 nM; GI50 [2]: 675 nM; TGI (SK-MEL-28): 15900 nM; GI50 (SK-MEL-28): 2800 nM; TGI (A549): 2150 nM; GI50 (A549): 1840 nM; GI50 (HT-29): 1680 nM; TGI (HT-29): 2300 nM
